Screening results: PubChem, several laboratories
Only some compounds are listed: those with a hit (about 4.9% of all), similar ones and a draw of the others.
APP 5'UTR act: APP 5'UTR luciferase reporter activation; SH-SY5Y APP 5'UTR luciferase reporter, luminescence; zero percent = DMSO vehicle wells; activation, % at 2 µM; 190,000 tested, 1% active; AID 1276;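 active = activation above a set limit, based on mean plus 3 SD of controls, cut at about 140% in these data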
NF-kB neuron act: raises NF-kB expression in human neuronal cells; AID 1239; fold change at 12.5 µM; NF-kB reporter expression; hits give high values; 190,000 tested, 1.6% active; in the data active = fold change above about 3.3
STAT1 activator: activators of IFN-gamma induced STAT1 signaling. activation (% of control), % at 5.5 µM. AID 932. NIH 3T3 STAT1-luciferase reporter, luminescence; 100% = IFN-gamma alone, no compound. 200,000 tested, 2.6% active;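 active = activation above the screen-wide mean activation plus 3 SD, cut at about 130% in these data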
STAT1 blocker: reduces IFN-gamma driven STAT1 reporter signal; NIH 3T3 STAT1-luciferase reporter, luminescence; inhibition, % at 5.5 µM; 200,000 tested, 0.35% active; AID 920;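 active = inhibition above a set limit, the mean inhibition across all tested compounds plus 3 SD, cut at about 34% in these data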
STAT3 act: STAT3 signaling activation. U3A cells, IL-6 STAT3-luciferase reporter, luminescence; 100% = signal with IL-6 EC80 alone. activation (% of control), % at 5.6 µM. 190,000 tested, 0.91% active. AID 871;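 active = activation above the screen-wide mean of compound activation plus 3 SD, cut at about 130% in these data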
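Assay system – human STAT1-deficient U3A cells with stable STAT3-luciferase reporter · Also added – IL-6 (33 ng/mL) · Schedule – compound 1 h, then IL-6 6 h at 37 °C · Technique – reporter luminescence signal · Evaluation – % activation versus median of IL-6-stimulated wells · Benchmarks – IL-6-only wells as 100% reference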
STAT3 inh: STAT3 signaling inhibition; U3A cells, IL-6 STAT3-luciferase reporter, luminescence; host cell line lacks STAT1; inhibition, % at 5.5 µM; 190,000 tested, 0.89% active; AID 862;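 active = inhibition above the mean inhibition across all screened compounds plus 3 SD, cut at about 44% in these data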
Large screens that a line does not name were inactive.

CC12CN(NC(=O)c3ccccc3F)C3(C#N)CC1CCC23C (centres undefined)	none
Cc1c(C(=O)N2CCc3ccccc3C2)oc2ccc(S(=O)(=O)N3CCCCCC3)cc12	none
COc1cc(C2C(C#N)=C(N)Oc3cc(N)ccc32)cc(OC)c1OC (centres undefined)	NF-kB neuron act 3.74
Cc1cc(C(=O)CSc2nnc3ccccn23)c(C)n1-c1ccccc1	STAT1 blocker 67.3, STAT3 inh 96.5
NC(=O)NCCN1CCN(c2ncc(C(F)(F)F)cc2Cl)CC1	none
CN=C1S/C(=C\c2cn(CC(=O)OC)c3ccccc23)C(=O)N1C	STAT3 act 135
O=C(COC(=O)Cn1c(C(F)(F)F)nc2ccccc21)Nc1ccc2c(c1)OCCO2	none
FC(F)(F)c1cc(-c2ccccc2)nc(N2CCCCCC2)n1	none
O=C(N/N=C/c1ccc(Br)s1)c1ccccn1	NF-kB neuron act 3.47, STAT1 activator 137.4
Cn1nnc2cc(C(=O)Nc3ccccc3)ccc21	STAT1 activator 129.6
Cc1cccc(-n2c(C)cc(/C=N/O)c2C)c1	none
Cn1c(-c2c(N)n(CCc3ccccc3)c3nc4ccccc4nc23)nc2ccccc21	none
O=C(O)c1ccc(N=NNc2cccc([N+](=O)[O-])c2)cc1	NF-kB neuron act 4.07, STAT1 activator 142.8
CC[C@H](C)/C=C(C)/C=C/C1=CC2=CC(=O)[C@]3(C)OC(=O)[C@@H](C(C)=O)[C@@H]3C2=CO1	NF-kB neuron act 3.8 (no result: STAT3 act, STAT3 inh)
Clc1ccc(-c2nnc(SCc3nc4ccccc4[nH]3)o2)c(Cl)c1	none
O=c1[nH]c2ccccc2nc1/C=C/c1ccc(Cl)cc1	APP 5'UTR act 167, STAT1 activator 133
CCCCCCC(=O)NNC(=O)c1c(O)c2ccccc2n(CCC)c1=O	none
Cc1ccc(NC(=O)CSCc2ccco2)cc1	STAT1 activator 129
NNC(=O)CN1CCCc2ccccc21	STAT1 activator 148
CSCCC(NS(=O)(=O)c1ccc(Cl)cc1)C(=O)OCC(=O)c1ccc(F)cc1 (centres undefined)	none
CCc1ccc(/C=C2\SC(=S)N(CCC(=O)N3CCN(C)CC3)C2=O)cc1	NF-kB neuron act 3.3
Cc1c(C(=O)N2CCC(C)CC2)sc2ncnc(N3CCN(c4ccccc4)CC3)c12	none
Nc1c(C(=O)Nc2ccc(F)cc2)nnn1-c1cccc(C(F)(F)F)c1	none
Clc1ncccc1-c1nnn(-c2ccccc2Br)n1	none (no result: STAT3 act, STAT3 inh)
CCCCNC(=O)NNC(=O)COc1cccc(C)c1C	none
Cc1sccc1/C=N/NC(=O)c1cccc2ccccc12	none
CCN=C1NN=C(c2c[nH]c3ccccc23)CS1	APP 5'UTR act 162 (no result: NF-kB neuron act)
CCc1c(C)nc2c(C)cccc2c1SCCC#N	none
Cc1ccc2c(CC(=O)N3CCN(c4ccccc4)CC3)coc2c1	none
Cc1ccc(/C=N/Nc2cccc(C(=O)O)c2)s1	NF-kB neuron act 14
Cc1nn(-c2ccccc2)c(N)c1N=Nc1ccc2ccccc2c1	NF-kB neuron act 3.9, STAT1 activator 140
CCCCOc1ccc(-c2ncc(C(=O)O)c(C)n2)cc1	APP 5'UTR act 165, NF-kB neuron act 4.3, STAT1 activator 136
O=[N+]([O-])c1nn(-c2ccc3c(c2)OCCO3)n(O)c1=Nc1ccc(Cl)cc1	none
Nc1cccc(-c2nc3ccccc3s2)c1	NF-kB neuron act 5.9, STAT1 activator 147
O=c1/c(=C/c2ccc(O)cc2)sc2n1CCCN=2	STAT1 activator 139.3
O=C(N/N=C/c1cn(-c2ccccc2)nc1-c1cc2ccccc2o1)c1ccncc1	APP 5'UTR act 188, STAT1 activator 144
O=c1c2cc(-c3ccccc3)sc2nc2n1CCC2	APP 5'UTR act 187, NF-kB neuron act 4.2, STAT1 activator 139
O=C(Nc1cccn2ncnc12)c1ccc(Cl)cc1Cl	none
COc1ccc(/C=N/NS(=O)(=O)c2ccc(C)cc2)cc1OC(=O)c1ccccc1	none
O=C(Oc1c(CN2CCOCC2)cc(Cl)c2cccnc12)c1cccs1	none
CC(C)Sc1ncnc2c1oc1ccccc12	none
CCc1ccc(C(=O)NC2CCCCC2)s1	NF-kB neuron act 4.7, STAT1 activator 141
CC/C(=N/NC(=O)c1ccc(Br)o1)c1ccc(Cl)cc1	STAT1 activator 131
CCn1cc(S(=O)(=O)Nc2cc(F)ccc2C)cn1	none
CC(C)(C)c1ccc(OCCNC(=O)c2ncn[nH]2)cc1	none
O=C(O)CCCNC(=O)/C(=C\c1ccc(Cl)cc1)NC(=O)c1ccccc1Br	none
O=C(CCCc1ccccc1)c1ccc2c(c1)OCCO2	STAT1 blocker 92, STAT3 inh 108 (no result: APP 5'UTR act)
O=c1oc2ccccc2cc1-c1cn2cccnc2n1	STAT1 activator 140
NC(=O)c1cc2cc(Cc3ccccc3Cl)ccc2oc1=O	none
O=C(COC(=O)CCc1ccc(S(=O)(=O)N2CCOCC2)cc1)NC(=O)NC1CCCCC1	none
COc1ccc(/C=C2\SC(=O)N(CCNC(=O)CCS(=O)(=O)c3ccc(C)cc3)C2=O)cc1	STAT1 activator 131
CN(C)c1ccc(N=C/C=C2\N(C)c3ccccc3C2(C)C)cc1	APP 5'UTR act 143
COc1cccc(-c2noc(-c3ccc(Cl)nc3)n2)c1	NF-kB neuron act 4.9, STAT1 activator 151, STAT3 act 144
COc1cc(/C=N/O)ccc1OCc1ccc(C(=O)O)cc1	NF-kB neuron act 3.4, STAT1 blocker 93, STAT3 inh 111
O=C(/C=C/Nc1ccccc1C(=O)O)c1cccs1	STAT1 activator 143
Clc1ccc(-c2nc3nc4ccccc4nc3n2Cc2ccco2)cc1	NF-kB neuron act 3.7
CN(Cc1nc(-c2cccs2)no1)CC1(N2CCOCC2)CCCCC1	none
Clc1ccc2nc(CSCc3ccccc3)cn2c1	APP 5'UTR act 139, STAT1 activator 145
O=c1[nH]c(=O)n([C@H]2C[C@H](O)[C@@H](CO)O2)cc1C(F)(F)F	NF-kB neuron act 5.41
COc1cc(/C=C/C(=O)c2ccc(O)cc2)ccc1OCC#N	NF-kB neuron act 3.7
O=C(CSc1ccccn1)N1CCc2ccccc21	NF-kB neuron act 3.5, STAT1 activator 133
O=C(CC(=O)c1cc(Cl)ccc1O)c1ccccc1	STAT1 activator 131.4
COc1cccc(-c2nnc(NC(=O)c3ccc(Cl)s3)o2)c1	none
COCc1cc(CN2CCN(C)CC2)c(O)c2ncccc12	none
COC(=O)Cc1c(OC)ccn(CCc2c[nH]c3ccccc23)c1=O	STAT1 activator 136
CCOc1ccc2nc(SCC(=O)N(C)C3CCS(=O)(=O)C3)[nH]c2c1 (centres undefined)	none
CSc1ccc(C(=O)/C=C/c2ccc(N)cc2)cc1	NF-kB neuron act 10
Cc1ccc(S(=O)(=O)Nc2ccc(O)c(Sc3ncn[nH]3)c2)cc1	none
COc1ccc(NC(=O)CSc2nnc(-c3cccs3)n2C)cc1OC	none
COc1ccc(NC(=O)c2c3c(nc4ccccc24)CCC3)cc1S(=O)(=O)N1CCOCC1	none
CCOCc1nnc(NC(=O)C2c3ccccc3Oc3ccccc32)s1	none
COCCn1c(C)cc(C(=O)COC(=O)c2ccc3ncsc3c2)c1C	STAT1 activator 132
Cc1cc(=O)[nH]c(SCC(=O)NCC2CCCCC2)c1C#N	none
